TMEM16A inh: inhibitors of mouse TMEM16A calcium-activated chloride channel; Q8BHY3; HEK293 TMEM16A/YFP iodide influx fluorescence, ionomycin; normalized B-score (activity score, 25-100; higher = stronger inhibition) at 10 µM; actives 1.2% (n = 310,000); AID 588511;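 active = ratio plate-corrected score three or more library SD toward inhibition, starting fluorescence score within five deviations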;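 note: score derived from kinetic fluorescence span divided by baseline fluorescence per well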
ANO1 activ: activators or potentiators of mouse TMEM16A chloride channel; B-score at 10 µM; HEK293 TMEM16A/YFP-H148Q/I152L, iodide quench fluorescence; hits give low values; actives 0.3% (n = 340,000); Q8BHY3;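 active = fluorescence-ratio B-score plate-corrected deviation score at least 3 library SD below zero, with starting fluorescence score within 5 deviations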;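 note: channel opened by trigger with iodide after compound preincubation; score built on the fluorescence ratio of max minus min over baseline; more negative score means more quench and so TMEM16A activation or potentiation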
SR-BI HDL uptake: inhibitors of mouse SR-BI mediated HDL lipid uptake | Q61009 | ldlA[mSR-BI] CHO cells, DiI-HDL uptake fluorescence, 3 h | inhibition, % at 12.5 µM | actives 0.96% (n = 320,000);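 active = mean replicate inhibition of at least 70% and a set share of replicates each scoring 70 or more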
Target sequence (Q61009 whole entry, looked up): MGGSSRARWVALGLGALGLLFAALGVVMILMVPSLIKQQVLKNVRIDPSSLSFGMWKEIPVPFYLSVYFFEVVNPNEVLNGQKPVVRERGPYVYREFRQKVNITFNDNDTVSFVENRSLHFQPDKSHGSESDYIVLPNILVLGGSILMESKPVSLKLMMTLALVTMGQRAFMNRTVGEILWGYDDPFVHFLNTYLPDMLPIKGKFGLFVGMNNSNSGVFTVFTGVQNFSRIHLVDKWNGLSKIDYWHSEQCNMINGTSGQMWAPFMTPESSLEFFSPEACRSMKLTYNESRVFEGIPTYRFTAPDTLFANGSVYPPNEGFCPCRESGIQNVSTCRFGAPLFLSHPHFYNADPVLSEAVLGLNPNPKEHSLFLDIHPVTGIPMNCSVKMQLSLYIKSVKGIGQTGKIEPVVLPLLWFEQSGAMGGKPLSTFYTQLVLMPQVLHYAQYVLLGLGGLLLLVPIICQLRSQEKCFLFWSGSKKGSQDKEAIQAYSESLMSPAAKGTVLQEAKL
Kir21 block: Kir2.1 (mouse) channel inhibition | P35561 | HEK293-Kir2.1, FluxOR thallium flux fluorescence; hits give low values | B-score at 10 µM | actives 0.85% (n = 310,000);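 active = fluorescence ratio B-score at or below minus 3 SD of library scores, with starting-brightness B-score within 2 SD, cut at about -4.2 in these data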;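 note: channel flux triggered by added potassium and thallium sulfate stimulus; B-score of peak minus minimum fluorescence over baseline after thallium stimulus; more negative B-score means stronger Kir2.1 block with less thallium influx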
DNA FID counter: displaces DNA intercalator in HCV helicase counter-screen | AID 1845 | actives 0.17% (n = 290,000) | DNA fluorescent intercalator displacement, fluorescence | inhibition, % at 7.9 µM; in the data active = inhibition above about 37%;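 note: higher means more ethidium bromide displaced from hairpin DNA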
SR-BI DiI-HDL act: enhances SR-BI lipid uptake from DiI-HDL. CHO ldlA[mSR-BI] cells, DiI-HDL uptake fluorescence, 3 h; 100 = double the neutral-control signal. activation, % at 12.5 µM. actives 0.096% (n = 320,000);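 active = mean replicate activation of at least 60% and every replicate at or above 60%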
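Material: SR-BI-overexpressing, LDLR-lacking CHO cells; schedule: compound exposure 3 h, 37 °C; reagent: DiI-labelled HDL at 10 µg/mL final; technique: bottom-read fluorescence, 550/595 nm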
Hits are given with their value. Most compounds without a hit are left out; they make up all but 3% or so of the library.

`C#CCOCCOCCOCCNc1nc(N2CCOCC2)nc(N2CCN(C(=O)[C@H](Cc3cc4ccccc4[nH]3)n3cc([C@@H](N)C(C)CC)nn3)CC2)n1` (some centres not stated) gave TMEM16A inh inactive, ANO1 activ inactive, SR-BI HDL uptake inactive, Kir21 block inactive, DNA FID counter inactive and SR-BI DiI-HDL act inactive.
For O=C(/C=C/c1cccc([N+](=O)[O-])c1)NCCSCc1cccc(Cl)c1 the results were TMEM16A inh 100, ANO1 activ inactive, SR-BI HDL uptake inactive, Kir21 block inactive, DNA FID counter inactive and SR-BI DiI-HDL act inactive.
COc1ccc(N2CCN(C(=O)c3ccc(-c4nc5ccccc5s4)o3)CC2)cc1 was read as ANO1 activ -28, SR-BI HDL uptake inactive and SR-BI DiI-HDL act inactive.
For CCOc1ccc(OCC(=O)OCC(=O)NCC2CCCO2)cc1 (configuration not stated) the results were ANO1 activ inactive, SR-BI HDL uptake inactive and SR-BI DiI-HDL act inactive.
`Cc1ccc(N2CCN(c3ccc(C)cc3)C2c2cccnc2)cc1` gave TMEM16A inh 25, ANO1 activ inactive, SR-BI HDL uptake inactive, Kir21 block inactive, DNA FID counter inactive and SR-BI DiI-HDL act inactive.
`O=C(CCNC(=O)c1ccc(Cl)cc1)Nc1ccccc1N1CCCCC1` gave TMEM16A inh inactive, ANO1 activ inactive, SR-BI HDL uptake inactive, Kir21 block -4.6 and SR-BI DiI-HDL act inactive.
Screening Cc1ccc(C(=O)NC(=C(Cl)Cl)S(=O)(=O)c2ccccc2)cc1 returned TMEM16A inh inactive, ANO1 activ inactive, SR-BI HDL uptake inactive, Kir21 block inactive, DNA FID counter inactive and SR-BI DiI-HDL act inactive.
`COc1cccc(/C=N/NC(=O)C(=O)Nc2ccccc2OC(F)(F)C(F)F)c1O` gave TMEM16A inh inactive, ANO1 activ inactive, SR-BI HDL uptake 110, Kir21 block inactive, DNA FID counter inactive and SR-BI DiI-HDL act inactive.
Screening CN(CC(=O)Nc1ccccc1Cl)C(=O)Cn1cnc2ccc(Cl)cc2c1=O returned ANO1 activ inactive, SR-BI HDL uptake inactive and SR-BI DiI-HDL act inactive.
For CSC1=NCCN1C(=O)c1ccc2c(c1)OCO2 the results were TMEM16A inh inactive, SR-BI HDL uptake inactive, Kir21 block inactive, DNA FID counter inactive and SR-BI DiI-HDL act inactive.
Screening Nc1c(Cl)cc(C2=NCCn3nc4ccccc4c32)cc1Cl returned TMEM16A inh inactive, ANO1 activ inactive, SR-BI HDL uptake 72.7, Kir21 block inactive and SR-BI DiI-HDL act inactive.
CN(C)CCCNC(=O)C[C@H]1C[C@H](C(=O)N2CCOCC2)[C@@]2(C)c3[nH]c4ccc(Cl)cc4c3CCN2C1=O was read as SR-BI HDL uptake inactive and SR-BI DiI-HDL act inactive.
Screening O=C1NC(Cc2c[nH]c3ccccc23)C(=O)N1CCOc1ccc(F)cc1 (configuration not stated) returned TMEM16A inh inactive, ANO1 activ inactive, SR-BI HDL uptake inactive, Kir21 block -5.26, DNA FID counter inactive and SR-BI DiI-HDL act inactive.
CCOc1ccc2c(S(=O)(=O)O)cccc2c1[N+](=O)[O-] was read as ANO1 activ inactive, SR-BI HDL uptake inactive and SR-BI DiI-HDL act inactive.
c1ccc2c(c1)[nH]c1c(NCC3CCCO3)ncnc12 (configuration not stated) was read as TMEM16A inh inactive, ANO1 activ inactive, SR-BI HDL uptake inactive, Kir21 block inactive, DNA FID counter inactive and SR-BI DiI-HDL act inactive.
`O=C(CSc1nnc(CNC(=O)c2ccccc2)o1)NCc1ccc2c(c1)OCO2` gave TMEM16A inh inactive, ANO1 activ inactive, SR-BI HDL uptake inactive, Kir21 block inactive, DNA FID counter inactive and SR-BI DiI-HDL act inactive.
Screening O=S(=O)(c1cc(Cl)cc(Cl)c1)N1CCCC1c1nc2ccccc2s1 (configuration not stated) returned TMEM16A inh inactive, ANO1 activ inactive, SR-BI HDL uptake inactive, Kir21 block inactive, DNA FID counter inactive and SR-BI DiI-HDL act inactive.
Screening CC(=O)Nc1ccc(NC(=O)c2cc(=O)c3cc(C)c(C)cc3o2)cc1 returned TMEM16A inh inactive, ANO1 activ inactive, SR-BI HDL uptake 72, Kir21 block inactive, DNA FID counter inactive and SR-BI DiI-HDL act inactive.
CCN(CC(=O)NC1CCS(=O)(=O)C1)S(=O)(=O)c1c(C)c(C)cc(C)c1C (configuration not stated) was read as TMEM16A inh inactive, ANO1 activ inactive, SR-BI HDL uptake inactive, Kir21 block inactive and SR-BI DiI-HDL act inactive.
O=C(COc1ccc2c(-c3ccccc3)cc(=O)oc2c1)N[C@H](Cc1c[nH]c2ccccc12)C(=O)O was read as TMEM16A inh inactive, ANO1 activ inactive, SR-BI HDL uptake inactive, Kir21 block inactive, DNA FID counter inactive and SR-BI DiI-HDL act inactive.
Screening COc1ccc(S(=O)(=O)Nc2ccccc2SC)cc1C returned TMEM16A inh inactive, ANO1 activ inactive, SR-BI HDL uptake inactive, Kir21 block -6.7, DNA FID counter inactive and SR-BI DiI-HDL act inactive.
`COc1cc(C(=O)N(C)CCOc2ccccc2)ccc1OCC(=O)Nc1cccc(C(F)(F)F)c1` gave TMEM16A inh 100, ANO1 activ inactive, SR-BI HDL uptake inactive, Kir21 block inactive and SR-BI DiI-HDL act inactive.
Cc1c(C(=O)c2ccc(Cl)c(Cl)c2)cnc2cc3c(cc12)OCO3 was read as TMEM16A inh inactive, ANO1 activ inactive, SR-BI HDL uptake inactive, Kir21 block inactive, DNA FID counter inactive and SR-BI DiI-HDL act 69.
Screening CC(Sc1nnnn1-c1ccc(O)cc1)C(=O)NNC(=O)c1ccc(F)cc1 (configuration not stated) returned ANO1 activ inactive, SR-BI HDL uptake inactive and SR-BI DiI-HDL act inactive.

Screening data as filed in PubChem BioAssay.
